ChEMBL document CHEMBL5126614 (ACS Med Chem Lett, 2022)

What was measured:
Glucagon receptor = Glucagon receptor (Homo sapiens, UniProt P47871); test: Agonist activity at human GCGR expressed in frozen cells assessed as increase in cAMP production measured after 1 hr by HitHunter luminescence assay; type: functional, cell-based
Macaca mulatta = organism: Macaca mulatta; test: Selectivity ratio of EC50 for rhesus monkey GCGR to EC50 for rhesus monkey GLP1R
[1] = Agonist activity at rhesus monkey GCGR; parameters: species or system Macaca mulatta
[2] = Agonist activity at rhesus monkey GLP1R; parameters: species or system Macaca mulatta
[3] = biological target: Glucagon-like peptide 1 receptor (Homo sapiens, UniProt P43220); test: Agonist activity at human GLP1R expressed in frozen cells assessed as increase in cAMP production measured after 1 hr by HitHunter luminescence assay; type: functional, cell-based
Homo sapiens = organism: Homo sapiens; test: Selectivity ratio of EC50 for human GCGR expressed in frozen cells to EC50 for human GLP1R expressed in frozen cells; type: cell-based
Rhesus monkey [4] = test: Anti-obesity activity in type 2 diabetes rhesus monkey model assessed as reduction in body weight at 30 ug/kg, sc qd for 2 weeks and measured during second week of dosing relative to control; type: functional, Macaca mulatta; parameters: scale not given: the % may be the effect or the level left; conditions: dose 30 µg/kg
Rhesus monkey [5] = test: Anti-obesity activity in type 2 diabetes rhesus monkey model assessed as reduction in body weight at 30 ug/kg, sc qd for 3 weeks and measured during third week of dosing relative to control; type: functional, Macaca mulatta; parameters: scale not given: the % may be the effect or the level left; conditions: dose 30 µg/kg
Rhesus monkey [6] = test: Anti-obesity activity in type 2 diabetes rhesus monkey model assessed as reduction in cumulative food intake at 30 ug/kg, sc qd for 3 weeks and measured daily for 21 days relative to baseline; type: functional, Macaca mulatta; parameters: scale not given: the % may be the effect or the level left; conditions: dose 30 µg/kg
Rhesus monkey [7] = test: Anti-obesity activity in type 2 diabetes rhesus monkey model assessed as reduction in body weight at 30 ug/kg, sc qd for 1 week and measured during 1 week relative to control; type: functional, Macaca mulatta; parameters: scale not given: the % may be the effect or the level left; conditions: dose 30 µg/kg, time 1 weeks
Rhesus monkey [8] = test: Antidiabetic activity in type 2 diabetes rhesus monkey model assessed as corrected fasting glucose level at 30 ug/kg, sc qd for 3 weeks and measured on day 22 by intravenous glucose tolerance test; type: functional, Macaca mulatta; conditions: dose 30 µg/kg, time 22 day
How it was run: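 Type 2 diabetic rhesus monkeys received daily dosing for 3 weeks, alongside vehicle and a liraglutide benchmark at 30 μg/kg. Fasting plasma glucose was compared with baseline or vehicle, and fasting insulin with vehicle.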

Rhesus monkey [9] = test: Anti-obesity activity in type 2 diabetes rhesus monkey model assessed as weight loss at 30 ug/kg, sc qd for 3 weeks relative to control; type: functional, Macaca mulatta; conditions: dose 30 µg/kg

Glucagon-like peptide 1 receptor, sequence (P43220 whole entry): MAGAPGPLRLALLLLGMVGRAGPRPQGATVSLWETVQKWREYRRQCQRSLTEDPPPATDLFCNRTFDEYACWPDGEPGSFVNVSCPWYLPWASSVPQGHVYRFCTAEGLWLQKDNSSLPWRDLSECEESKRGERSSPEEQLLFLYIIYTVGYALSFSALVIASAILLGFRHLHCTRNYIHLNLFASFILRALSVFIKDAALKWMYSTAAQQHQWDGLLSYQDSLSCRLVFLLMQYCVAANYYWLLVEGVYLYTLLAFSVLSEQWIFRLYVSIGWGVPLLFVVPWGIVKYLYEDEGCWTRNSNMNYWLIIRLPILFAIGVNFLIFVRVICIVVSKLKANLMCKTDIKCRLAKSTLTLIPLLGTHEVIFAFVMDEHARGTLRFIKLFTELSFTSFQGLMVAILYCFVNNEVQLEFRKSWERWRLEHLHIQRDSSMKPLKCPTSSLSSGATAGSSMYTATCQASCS
Glucagon receptor, sequence (P47871 whole entry): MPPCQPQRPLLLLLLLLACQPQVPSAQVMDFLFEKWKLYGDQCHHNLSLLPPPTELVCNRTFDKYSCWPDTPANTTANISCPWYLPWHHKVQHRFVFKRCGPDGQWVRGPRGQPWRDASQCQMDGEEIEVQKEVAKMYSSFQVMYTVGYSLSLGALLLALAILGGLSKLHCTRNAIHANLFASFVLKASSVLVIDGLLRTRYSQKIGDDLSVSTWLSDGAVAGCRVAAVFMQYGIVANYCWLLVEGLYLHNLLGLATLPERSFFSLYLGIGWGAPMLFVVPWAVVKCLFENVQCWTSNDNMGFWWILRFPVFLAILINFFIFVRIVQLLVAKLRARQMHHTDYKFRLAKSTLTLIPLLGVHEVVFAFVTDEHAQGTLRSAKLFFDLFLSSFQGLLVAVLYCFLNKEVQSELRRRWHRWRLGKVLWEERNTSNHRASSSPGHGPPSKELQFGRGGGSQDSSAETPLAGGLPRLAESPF

EC50 (Glucagon receptor)	Ratio EC50 (Macaca mulatta)	EC50 [1]	EC50 [2]	EC50 [3]	Structure (SMILES)	Ratio EC50 (Homo sapiens)	Activity (Rhesus monkey [4])	Activity (Rhesus monkey [5])	Activity (Rhesus monkey [6])	Activity (Rhesus monkey [7])	Activity (Rhesus monkey [8])	Activity (Rhesus monkey [9])
0.017 nM	0.5	8 pM	0.015 nM	0.013 nM	CCCCCCCCCCCCCCCC(=O)N[C@@H](CCC(=O)N[C@@H](CCC(=O)NCCCC[C@H](NC(=O)[C@H](CC(=O)O)NC(=O)[C@H](CO)NC(=O)[C@@H](NC(=O)[C@H](Cc1ccccc1)NC(=O)[C@@H](NC(=O)CNC(=O)[C@H](CCC(N)=O)NC(=O)[C@@H](CO)NC(=O)[C@@H](N)Cc1cnc[nH]1)[C@@H](C)O)[C@@H](C)O)C(=O)N[C@@H](CO)C(=O)N[C@@H](CCCCN)C(=O)N[C@@H](Cc1ccc(O)cc1)C(=O)N[C@@H](CC(C)C)C(=O)N[C@@H](CC(=O)O)C(=O)N[C@@H](CCC(=O)O)C(=O)N[C@@H](CCCNC(=N)N)C(=O)N[C@@H](C)C(=O)N[C@@H](C)C(=O)N[C@@H](CCC(N)=O)C(=O)N[C@@H](CC(=O)O)C(=O)N[C@@H](Cc1ccccc1)C(=O)N[C@H](C(=O)N[C@@H](CCC(N)=O)C(=O)N[C@@H](Cc1c[nH]c2ccccc12)C(=O)N[C@@H](CC(C)C)C(=O)N[C@@H](CC(C)C)C(=O)N[C@@H](CC(=O)O)C(=O)N[C@H](C(N)=O)[C@@H](C)O)C(C)C)C(=O)O)C(=O)O	1.3						
					CCCCCCCCCCCCCCCC(=O)N[C@@H](CCC(=O)NCCCC[C@H](NC(=O)[C@H](C)NC(=O)[C@H](C)NC(=O)[C@H](CCC(N)=O)NC(=O)CNC(=O)[C@H](CCC(=O)O)NC(=O)[C@H](CC(C)C)NC(=O)[C@H](Cc1ccc(O)cc1)NC(=O)[C@H](CO)NC(=O)[C@H](CO)NC(=O)[C@@H](NC(=O)[C@H](CC(=O)O)NC(=O)[C@H](CO)NC(=O)[C@@H](NC(=O)[C@H](Cc1ccccc1)NC(=O)[C@@H](NC(=O)CNC(=O)[C@H](CCC(=O)O)NC(=O)[C@H](C)NC(=O)[C@@H](N)Cc1cnc[nH]1)[C@@H](C)O)[C@@H](C)O)C(C)C)C(=O)N[C@@H](CCC(=O)O)C(=O)N[C@@H](Cc1ccccc1)C(=O)N[C@H](C(=O)N[C@@H](C)C(=O)N[C@@H](Cc1c[nH]c2ccccc12)C(=O)N[C@@H](CC(C)C)C(=O)N[C@H](C(=O)N[C@@H](CCCNC(=N)N)C(=O)NCC(=O)N[C@@H](CCCNC(=N)N)C(=O)NCC(=O)O)C(C)C)[C@@H](C)CC)C(=O)O [LIRAGLUTIDE]		1%	0.6%	32%	1.7%	30 mg/dL	3.3%
